Bioassay records (PubChem)
SENP7 block: inhibitors of human SENP7 protease; Q9BQF6; AID 434973; actives 1.5% (n = 330,000); inhibition, % at 5 µM; recombinant SENP7, Z-RLRGG-aminoluciferin luminescence, 40 min;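 active = inhibition above about 50% at the single test dose, limit read from the data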
SENP8 block-1: blocks the human protease SENP8; inhibition, % at 10 µM; actives 1.2% (n = 330,000); AID 2540; purified SENP8, Z-RLRGG-aminoluciferin cleavage, luminescence; in the data active = inhibition above about 50%
SENP1 FRET inh: blocks the human SENP1 SUMO protease catalytic domain | AID 624204 | actives 0.21% (n = 360,000) | recombinant SENP1 catalytic domain, CyPet-SUMO1-YPet FRET cleavage | Q9P0U3 | inhibition, % at 10 µM;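 active = inhibition at least 30% at 10 µM, raw YFP signal under a set limit, fluorescence ratio 0.5 to 1.5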
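Material: hSENP1 catalytic domain, recombinant; medium: Tris pH 8 with BME, BSA, NP40 and catalase; compound: single concentration of 10 µM compound, 0.5% DMSO final; technique: FRET read of cyan and yellow fluorescence; timing: 50 min enzyme reaction, room temperature, light-protected; reagent: SFCypet-SUMO1-SFYpet substrate at 25 nM; control set: no-enzyme low, enzyme-DMSO high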
SENP8 block-2: inhibitors of human SENP8 protease; inhibition, % at 20 µM; Q96LD8; recombinant SENP8, Nedd8 substrate fluorescence; actives 0.64% (n = 360,000); in the data active = inhibition mostly above about 40%, no sharp cut-off; inactive = mostly below about 27%
SENP6 inh: blocks the human protease SENP6 | Q9GZR1 | actives 1.8% (n = 330,000) | inhibition, % at 10 µM | Recombinant SENP6 catalytic domain, aminoluciferin luminescence;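 active = inhibition above about 50% at the single tested dose, limit read from the data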
Target sequence (Q9GZR1 628-1112 limits assumed): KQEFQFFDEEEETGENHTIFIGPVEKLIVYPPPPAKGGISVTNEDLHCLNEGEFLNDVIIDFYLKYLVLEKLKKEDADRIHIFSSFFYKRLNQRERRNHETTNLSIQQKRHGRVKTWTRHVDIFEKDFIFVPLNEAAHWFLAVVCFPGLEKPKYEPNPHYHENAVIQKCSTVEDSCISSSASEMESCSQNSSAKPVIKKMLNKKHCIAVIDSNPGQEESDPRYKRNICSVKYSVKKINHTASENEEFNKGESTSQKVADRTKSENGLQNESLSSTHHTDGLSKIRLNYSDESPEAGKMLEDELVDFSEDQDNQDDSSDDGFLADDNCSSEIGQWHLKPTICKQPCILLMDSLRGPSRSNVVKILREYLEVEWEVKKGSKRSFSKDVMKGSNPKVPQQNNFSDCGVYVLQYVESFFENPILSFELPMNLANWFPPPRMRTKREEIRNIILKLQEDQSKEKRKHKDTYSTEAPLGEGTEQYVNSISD
SENP8 conf: human SENP8 inhibition, confirmed; shares compounds with SENP7 block; inhibition, % at 12.5 µM; actives 40% (n = 6,200); Recombinant SENP8, Z-RLRGG-aminoluciferin luminescence, 60 min;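 active = mean inhibition across replicates above about 50%, limit read from the data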
SENP6 confirm: confirmation of human SENP6 protease inhibitors. shares compounds with SENP7 block. recombinant SENP6, Z-RLRGG-aminoluciferin luminescence. actives 58% (n = 6,200). AID 488915. inhibition, % at 12.5 µM
SENP7 confirm: confirmation of human SENP7 protease inhibitors; actives 69% (n = 6,200); recombinant SENP7, Z-RLRGG-aminoluciferin luminescence, 40 min; shares compounds with SENP7 block; inhibition, % at 12.5 µM
Casp3 select: selectivity test for SENP inhibitors: human caspase-3 inhibition; actives 60% (n = 6,200); AID 488918; inhibition, % at 12.5 µM; shares compounds with SENP7 block; purified caspase-3, Z-DEVD-aminoluciferin luminescence, 60 min;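 active = mean inhibition above about 50%, limit read from the data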
Target sequence (P42574 28-227 limits assumed): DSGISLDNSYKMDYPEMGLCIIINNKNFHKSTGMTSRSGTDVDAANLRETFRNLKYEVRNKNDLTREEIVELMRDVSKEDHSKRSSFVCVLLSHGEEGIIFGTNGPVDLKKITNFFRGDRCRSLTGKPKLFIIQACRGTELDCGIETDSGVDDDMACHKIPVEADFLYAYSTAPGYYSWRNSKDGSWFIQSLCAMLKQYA
Luc interf: interferes with luciferase luminescence in SENP counter-screen; AID 488919; Pre-incubated SENP8/Z-RLRGG-aminoluciferin, luciferase luminescence interference; inhibition, % at 12.5 µM; actives 39% (n = 6,200); shares compounds with SENP7 block;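 active = mean inhibition above about 50% when retested at one dose, limit read from the data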
Each line names hits and unclear results; the compound was inactive in the other large screens (follow-up assays come after a bar, where shown). Only some compounds are listed: those with a hit (about 2.5% of all), similar ones and a draw of the others.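 The calls were made as follows, unless noted: active = mean inhibition above about 50% in the one-dose retest (limit read from the data); inactive = the rest.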

NC(=S)N=Nc1ccc(O)cc1	none (no result: SENP7 block, SENP8 block-1, SENP6 inh)
Cc1ccnc2ccc(-c3nc4ccccc4o3)cc12	SENP7 block 82.8, SENP8 block-1 70.8, SENP6 inh 88.3 | SENP8 conf inactive | SENP6 confirm inactive | SENP7 confirm 58.4 | Casp3 select inactive | Luc interf inactive
COc1ccc2c(c1OC)C(=O)N1c3ccccc3SC21 (centres undefined)	SENP6 inh 50 | SENP8 conf inactive | SENP6 confirm inactive | SENP7 confirm 78 | Casp3 select 58 | Luc interf inactive
Brc1ccccc1-c1nc2c3ccccc3ncn2n1	SENP8 block-1 77.3, SENP6 inh 90.9 | SENP8 conf inactive | SENP6 confirm inactive | SENP7 confirm 68.1 | Casp3 select inactive | Luc interf 55.8
Nc1c(C(=O)N/N=C/c2ccc(Cl)cc2)cnn1-c1ccccc1	none
Cc1cc(C)n(C(=O)/C=C/c2cccs2)n1	SENP7 block 56 | SENP8 conf inactive | SENP6 confirm inactive | SENP7 confirm inactive | Casp3 select inactive | Luc interf inactive
O=C(N=C1SC2CS(=O)(=O)CC2N1c1cccc(Cl)c1Cl)C1CCCO1 (centres undefined)	none
O=C(NC1=NCCS1)C1COc2ccccc2O1 (centres undefined)	SENP7 block 84.6, SENP8 block-1 64.2, SENP6 inh 81.8 | SENP8 conf 77.3 | SENP6 confirm 76.5 | SENP7 confirm 95.1 | Casp3 select 93.5 | Luc interf 84.8
Cc1ccc(-c2csc(NC(=O)COC(=O)c3cccc(S(=O)(=O)N4CCOCC4)c3)n2)cc1	SENP6 inh 51 (no result: SENP1 FRET inh, SENP8 block-2) | SENP8 conf 52 | SENP6 confirm 51 | SENP7 confirm 83 | Casp3 select 70 | Luc interf 53
NC(=O)c1c(NC(=O)c2cc3ccccc3o2)sc2c1CCC2	SENP6 inh 60 | SENP8 conf inactive | SENP6 confirm inactive | SENP7 confirm 67 | Casp3 select inactive | Luc interf inactive
CC(C)[C@@H](CO)NC(=O)c1ccc2c3n(nc2c1)-c1ccccc1CO3	SENP8 block-1 82, SENP6 inh 84 | SENP8 conf 91 | SENP6 confirm 91 | SENP7 confirm 98 | Casp3 select 95 | Luc interf 62
CCOc1ccc(N=Cc2c(O)cc(C)oc2=O)cc1	none
Nc1ncnc2c1ncn2[C@@H]1O[C@H](C(=O)N2CCC[C@@H]2C(=O)OCc2ccccc2)[C@@H](O)[C@H]1O	none (no result: SENP7 block, SENP8 block-1, SENP6 inh)
Cc1cccc(/C(N)=N/OC(=O)c2ccc(F)cc2)c1	SENP7 block 98.8, SENP8 block-1 96.0, SENP6 inh 98.2 | SENP8 conf 97.6 | SENP6 confirm 98.1 | SENP7 confirm 101.6 | Casp3 select 97.9 | Luc interf 88.7
Cc1ccc(-c2nnnn2-c2ccccc2C(=O)O)cc1	none
CC(/C=N/NC(=O)c1cccs1)=C\c1ccccc1	SENP7 block 77, SENP8 block-1 71 | SENP8 conf inactive | SENP6 confirm 81 | SENP7 confirm 93 | Casp3 select 63 | Luc interf inactive
O=C(CCN=C1NS(=O)(=O)c2ccccc21)Nc1ccc(Cl)cc1F	none
Cc1nn2cc(-c3ccccc3)nc2s1	SENP8 block-1 76, SENP6 inh 72 | SENP8 conf 77 | SENP6 confirm 81 | SENP7 confirm 97 | Casp3 select 91 | Luc interf 71
CNNC(=S)Nc1cccc(SC)c1	none
N/C(=N\OC(=O)Cc1ccccc1)c1cccc(Br)c1	none
COc1ccc(/C=C2/SC(=S)N(CCC(=O)O)C2=O)cc1	SENP7 block 85, SENP8 block-1 98, SENP6 inh 98 | SENP8 conf 98 | SENP6 confirm 100 | SENP7 confirm 104 | Casp3 select 65 | Luc interf 81
Cc1ccccc1-c1noc(-c2ccc(O)cc2)n1	SENP7 block 101, SENP8 block-1 99, SENP6 inh 98 | SENP8 conf 99 | SENP6 confirm 100 | SENP7 confirm 102 | Casp3 select 98 | Luc interf 97
CC(Cn1cncn1)C(=O)N1CCN(S(=O)(=O)c2ccccc2)CC1 (centres undefined)	none
Cc1ccnc(NC(=O)c2oc3ccccc3c2C)c1	SENP7 block 85, SENP8 block-1 72, SENP6 inh 81 | SENP8 conf 52 | SENP6 confirm 85 | SENP7 confirm 81 | Casp3 select 58 | Luc interf inactive
O=C(CSc1nnc(-c2ccncc2)n1Cc1ccco1)Nc1ccccc1Cl	none
COc1cccc(OCc2nc3ncc(Br)cc3[nH]2)c1	none
O=C(Nc1ccc(Cl)cc1)Nc1ccccc1Sc1ncc([N+](=O)[O-])s1	SENP7 block 95, SENP8 block-1 96, SENP6 inh 99 | SENP8 conf 100 | SENP6 confirm 101 | SENP7 confirm 104 | Casp3 select 100 | Luc interf inactive
CCOC(=O)C(C)On1c(-c2ccccc2)nc2ccc([N+](=O)[O-])cc21 (centres undefined)	SENP7 block 76.5, SENP8 block-1 71.2, SENP6 inh 84.0 | SENP8 conf inactive | SENP6 confirm inactive | SENP7 confirm 66.3 | Casp3 select 58.9 | Luc interf 60.9
CNc1ccc(-c2cccc(C#N)c2)cn1	none (no result: SENP7 block, SENP8 block-1, SENP6 inh)
O=[N+]([O-])c1ccc(NN=Cc2cccc([N+](=O)[O-])c2)cc1	none (no result: SENP7 block, SENP8 block-1, SENP6 inh)
O=C(O/N=C1\CCCc2ccccc21)c1cccs1	SENP7 block 91.3, SENP8 block-1 85.8, SENP6 inh 88.2 | SENP8 conf inactive | SENP6 confirm 94.2 | SENP7 confirm 101.3 | Casp3 select 90.1 | Luc interf inactive
Cc1ccc(-c2noc(-c3ccccc3F)n2)cc1	SENP7 block 96.6, SENP8 block-1 76.1, SENP6 inh 95.8 | SENP8 conf 73.4 | SENP6 confirm 94.6 | SENP7 confirm 101.3 | Casp3 select 85.1 | Luc interf 68.4
O=C(Nc1ccccc1)O/N=C/c1ccccc1Cl	SENP7 block 55.8 | SENP8 conf 60.1 | SENP6 confirm 52.9 | SENP7 confirm 76.6 | Casp3 select inactive | Luc interf 53.2
COCCn1cnc2c1c(=O)n(Cc1ccc(C#N)cc1)c(=O)n2Cc1ccccc1	none
